Assay [1] deals with T1, Polyunsaturated fatty acid lipoxygenase ALOX15 (Homo sapiens, UniProt P16050).
T1 sequence (P16050 whole entry): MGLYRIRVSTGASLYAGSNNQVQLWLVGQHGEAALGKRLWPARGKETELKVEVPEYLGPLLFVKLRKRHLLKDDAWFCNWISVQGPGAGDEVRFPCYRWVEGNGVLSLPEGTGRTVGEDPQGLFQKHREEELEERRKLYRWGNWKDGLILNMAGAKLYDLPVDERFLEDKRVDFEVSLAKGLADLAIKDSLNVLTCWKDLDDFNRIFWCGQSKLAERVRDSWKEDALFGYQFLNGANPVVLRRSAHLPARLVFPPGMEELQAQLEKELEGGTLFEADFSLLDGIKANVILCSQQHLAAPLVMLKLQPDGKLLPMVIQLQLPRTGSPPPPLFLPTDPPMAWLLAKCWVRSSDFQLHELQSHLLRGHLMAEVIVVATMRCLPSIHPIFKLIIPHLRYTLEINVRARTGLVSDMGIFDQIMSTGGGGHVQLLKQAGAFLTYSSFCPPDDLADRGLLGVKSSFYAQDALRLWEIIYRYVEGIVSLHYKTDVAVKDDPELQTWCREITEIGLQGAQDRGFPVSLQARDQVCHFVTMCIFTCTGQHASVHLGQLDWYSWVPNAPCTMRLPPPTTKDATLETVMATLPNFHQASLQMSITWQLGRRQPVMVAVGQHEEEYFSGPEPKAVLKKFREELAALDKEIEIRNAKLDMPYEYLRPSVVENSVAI
Put plainly: Inhibition of recombinant N-terminal His6-tagged human reticulocyte 12/15-lipoxygenase using arachidonic acid as substrate by UV-vis spectrometric analysis.

Assay [2] addresses T2, Polyunsaturated fatty acid lipoxygenase ALOX15 (Homo sapiens) (UniProt P16050).
T2 sequence (whole entry): T1 sequence (P16050 whole entry)
As to the kind of experiment: Inhibition of recombinant N-terminal His6-tagged human reticulocyte 12/15-lipoxygenase using arachidonic acid as substrate at 25 uM by UV-vis spectrometric analysis relative to control. Summed up:
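His6-tagged human 12/15-LOX, Ni-NTA purified, at 40 nM in 25 mM HEPES pH 7.5 with 0.01% Triton X-100 and 10 μM arachidonic acid, in a stirred cuvette at 22 °C. Diene formation was followed at 234 nm, and percent inhibition at 25 μM inhibitor was calculated against the DMSO control rate.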

The target of assay [3] is T3, Prostaglandin G/H synthase 2 (Homo sapiens) (UniProt P35354).
T3 sequence (whole entry): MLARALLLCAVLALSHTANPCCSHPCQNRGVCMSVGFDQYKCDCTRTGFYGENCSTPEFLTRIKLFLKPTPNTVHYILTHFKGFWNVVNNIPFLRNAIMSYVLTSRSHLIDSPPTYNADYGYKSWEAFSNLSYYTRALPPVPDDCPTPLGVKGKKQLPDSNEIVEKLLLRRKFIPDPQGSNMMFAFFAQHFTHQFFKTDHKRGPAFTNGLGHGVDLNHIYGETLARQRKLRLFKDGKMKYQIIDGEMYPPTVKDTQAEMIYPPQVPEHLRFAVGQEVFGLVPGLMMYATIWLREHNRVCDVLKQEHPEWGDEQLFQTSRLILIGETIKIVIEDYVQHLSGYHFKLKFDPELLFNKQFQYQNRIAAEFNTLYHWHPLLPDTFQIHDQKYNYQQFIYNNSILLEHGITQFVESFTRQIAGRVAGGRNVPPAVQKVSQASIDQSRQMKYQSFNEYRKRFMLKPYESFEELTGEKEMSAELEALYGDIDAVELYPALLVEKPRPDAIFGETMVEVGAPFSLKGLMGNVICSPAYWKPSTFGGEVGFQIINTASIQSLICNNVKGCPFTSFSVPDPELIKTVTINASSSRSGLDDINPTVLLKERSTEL
Put plainly: Inhibition of human COX-2 using arachidonic acid as substrate assessed as consumption of oxygen at 5 uM preincubated for 5 mins followed by substrate addition by oxygen electrode-based assay relative to control. Summed up: (§1)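 COX-1 or COX-2 (2–5 μg) in 0.1 M Tris-HCl pH 8.0 with 5 mM EDTA, 2 mM phenol and 1 μM hematin at 37 °C. Inhibitor was preincubated 5 min, then 100 μM arachidonic acid was added. Oxygen consumption was read on an oxygen electrode, and percent inhibition was calculated against a DMSO control, with indomethacin as positive control.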

The target in assay [4] is T4, Prostaglandin G/H synthase 1 (Ovis aries) (UniProt P05979).
T4 sequence (whole entry): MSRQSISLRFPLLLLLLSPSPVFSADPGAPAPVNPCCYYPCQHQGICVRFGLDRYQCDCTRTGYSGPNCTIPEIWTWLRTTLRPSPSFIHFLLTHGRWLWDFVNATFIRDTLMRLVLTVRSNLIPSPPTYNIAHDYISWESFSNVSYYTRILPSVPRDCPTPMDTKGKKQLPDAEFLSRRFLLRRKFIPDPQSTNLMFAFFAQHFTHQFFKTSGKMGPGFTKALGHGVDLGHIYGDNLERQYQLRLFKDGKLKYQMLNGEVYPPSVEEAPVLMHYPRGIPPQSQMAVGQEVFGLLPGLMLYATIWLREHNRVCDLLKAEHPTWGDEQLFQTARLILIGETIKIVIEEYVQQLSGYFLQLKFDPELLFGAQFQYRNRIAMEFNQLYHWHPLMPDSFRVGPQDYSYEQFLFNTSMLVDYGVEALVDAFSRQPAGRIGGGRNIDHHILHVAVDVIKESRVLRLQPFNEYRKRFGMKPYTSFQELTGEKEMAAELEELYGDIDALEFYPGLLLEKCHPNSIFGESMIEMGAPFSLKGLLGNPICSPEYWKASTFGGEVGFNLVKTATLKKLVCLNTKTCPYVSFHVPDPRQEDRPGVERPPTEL
Put plainly: Inhibition of ovine COX-1 using arachidonic acid as substrate assessed as consumption of oxygen at 5 uM preincubated for 5 mins followed by substrate addition by oxygen electrode-based assay relative to control. Summed up: as §1

For assay [5], the target named is T5, Polyunsaturated fatty acid lipoxygenase ALOX15 (Mus musculus) (UniProt P39654).
T5 sequence (whole entry): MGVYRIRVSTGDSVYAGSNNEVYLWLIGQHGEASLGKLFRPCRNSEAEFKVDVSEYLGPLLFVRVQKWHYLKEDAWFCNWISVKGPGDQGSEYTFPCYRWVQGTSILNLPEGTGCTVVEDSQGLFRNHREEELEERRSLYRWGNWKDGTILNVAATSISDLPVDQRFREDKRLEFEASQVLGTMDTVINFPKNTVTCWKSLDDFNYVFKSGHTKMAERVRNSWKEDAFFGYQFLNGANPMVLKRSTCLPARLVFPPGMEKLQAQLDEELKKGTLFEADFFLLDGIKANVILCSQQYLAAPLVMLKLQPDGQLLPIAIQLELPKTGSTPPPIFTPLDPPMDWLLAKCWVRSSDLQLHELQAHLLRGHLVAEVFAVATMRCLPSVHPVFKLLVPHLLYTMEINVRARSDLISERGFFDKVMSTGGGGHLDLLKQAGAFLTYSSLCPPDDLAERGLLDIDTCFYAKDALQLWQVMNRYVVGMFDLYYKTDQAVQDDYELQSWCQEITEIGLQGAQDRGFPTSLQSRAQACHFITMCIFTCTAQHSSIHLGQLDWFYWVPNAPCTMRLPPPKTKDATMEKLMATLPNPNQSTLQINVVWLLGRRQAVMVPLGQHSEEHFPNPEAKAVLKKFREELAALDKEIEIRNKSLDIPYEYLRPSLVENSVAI
Put plainly: Inhibition of 12/15-lipoxygenase in mouse HT22 cells assessed as protection against glutamate-induced cell death at 5 uM after 24 hrs by LDH release assay. The conditions noted are these: HT-22. It is filed as cell-based. Summed up:
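HT22 mouse hippocampal cells were grown in DMEM with 10% FBS and penicillin/streptomycin, seeded at 1 × 10^4 cells/well and treated 18 h later at 50–70% confluence. Medium was exchanged for fresh medium with 5 mM glutamate plus compound or DMSO (≤0.1% final). Death was scored as percent LDH released to the medium versus the cell extract, background-subtracted.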
A general note: Release of lactate dehydrogenase indicates damage to the cell membrane.

Assay [6] deals with T6, Polyunsaturated fatty acid lipoxygenase ALOX15B (Homo sapiens, UniProt O15296).
T6 sequence (O15296 whole entry): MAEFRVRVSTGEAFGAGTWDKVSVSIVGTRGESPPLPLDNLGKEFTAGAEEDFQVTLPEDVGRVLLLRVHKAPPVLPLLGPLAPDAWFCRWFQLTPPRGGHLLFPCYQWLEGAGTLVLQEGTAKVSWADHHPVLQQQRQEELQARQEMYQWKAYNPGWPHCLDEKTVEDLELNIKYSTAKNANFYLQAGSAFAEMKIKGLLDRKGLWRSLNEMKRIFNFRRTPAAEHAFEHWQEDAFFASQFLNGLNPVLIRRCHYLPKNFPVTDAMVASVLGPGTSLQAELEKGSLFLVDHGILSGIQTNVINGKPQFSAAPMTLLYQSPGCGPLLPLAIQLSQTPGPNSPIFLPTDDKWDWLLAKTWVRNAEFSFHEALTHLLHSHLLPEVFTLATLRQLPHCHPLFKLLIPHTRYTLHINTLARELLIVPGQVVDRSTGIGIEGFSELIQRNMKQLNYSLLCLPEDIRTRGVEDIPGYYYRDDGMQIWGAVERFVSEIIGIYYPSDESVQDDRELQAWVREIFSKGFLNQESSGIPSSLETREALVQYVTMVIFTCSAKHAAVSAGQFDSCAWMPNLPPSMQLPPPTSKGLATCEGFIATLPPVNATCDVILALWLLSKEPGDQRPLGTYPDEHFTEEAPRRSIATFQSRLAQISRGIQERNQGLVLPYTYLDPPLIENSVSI
Put plainly: Inhibition of N-terminal His6-tagged human epithelial 15-lipoxygenase-2 using arachidonic acid as substrate by UV-vis spectrometric analysis.

The target of assay [7] is T7, Polyunsaturated fatty acid 5-lipoxygenase (Homo sapiens, UniProt P09917).
T7 sequence (P09917 whole entry): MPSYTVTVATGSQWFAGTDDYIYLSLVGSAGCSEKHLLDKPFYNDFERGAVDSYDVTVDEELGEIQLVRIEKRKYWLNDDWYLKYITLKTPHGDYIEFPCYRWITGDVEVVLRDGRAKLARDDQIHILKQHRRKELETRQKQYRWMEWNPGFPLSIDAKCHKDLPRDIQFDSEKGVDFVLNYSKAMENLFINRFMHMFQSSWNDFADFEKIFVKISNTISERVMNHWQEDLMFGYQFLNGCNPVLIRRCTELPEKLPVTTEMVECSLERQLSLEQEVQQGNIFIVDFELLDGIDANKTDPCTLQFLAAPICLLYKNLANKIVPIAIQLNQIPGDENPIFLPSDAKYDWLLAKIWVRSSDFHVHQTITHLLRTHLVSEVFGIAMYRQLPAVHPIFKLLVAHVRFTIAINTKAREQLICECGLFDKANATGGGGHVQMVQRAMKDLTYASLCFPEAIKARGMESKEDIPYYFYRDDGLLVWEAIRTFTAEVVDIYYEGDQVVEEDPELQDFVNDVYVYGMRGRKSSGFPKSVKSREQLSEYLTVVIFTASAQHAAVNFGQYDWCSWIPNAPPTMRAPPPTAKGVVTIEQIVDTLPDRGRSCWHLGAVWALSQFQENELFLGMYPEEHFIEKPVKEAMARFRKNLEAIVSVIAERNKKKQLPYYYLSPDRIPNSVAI
Put plainly: Inhibition of human 5-lipoxygenase using arachidonic acid as substrate by UV-vis spectrometric analysis.

Activity calls are given as the source filed them. No cut-off for these calls is given here.

A word on the IC50: it is the point on the concentration scale where inhibition reaches its midpoint. As for `CNc1oc(-c2cccc3ccccc23)nc1C(=O)OC`, the 50% inhibitory concentration (IC50) in assay [1] was over 40 µM.

On to `CNc1oc(-c2cccc3cnccc23)nc1C#N`, for which, in assay [2], the Imax is under 50%.

Regarding `CNc1nnc(-c2cccc3ccccc23)s1`, the IC50 in assay [1] is over 40 µM.

`N#Cc1nc(-c2cccc3ccccc23)oc1NCc1ccccc1`: in assay [1], the IC50 is over 30 µM. For the same compound, the Imax in assay [2] was under 50%. As for `CNc1oc(C2CCCC2)nc1C#N`, in assay [1], the IC50 is over 50 µM.

With `CNc1oc(-c2ccc3ccccc3c2)nc1C#N`, in assay [2], the Imax is under 50%. As to `CNc1sc(-c2cccc3ccccc23)nc1C(=O)OC`, the Imax in assay [2] is under 50%. By inhibition is commonly meant the change of the read-out against control, counted positive when it falls. Turning to `CNc1oc(-c2cccc(Cl)c2Cl)nc1C#N`, the inhibition in assay [3] and in assay [4] was under 10% in each case. With `N#Cc1nc(-c2cccc3ccccc23)oc1NC1CNC1`, in assay [1], the 50% inhibitory concentration (IC50) is over 40 µM. Besides, in assay [5], the inhibition entry was “Active”.

Turning to `N#Cc1nc(-c2cccc3ccccc23)oc1NC1COC1`, in assay [1], the IC50 is over 25 µM. With `CNc1oc(-c2ccc(-c3ccccc3)cc2)nc1C#N`, the inhibition entry in assay [5] was “Active”. Consider `CC(C)Nc1oc(-c2cccc3ccccc23)nc1C#N`, for which the concentration for half-maximal inhibition (IC50) in assay [1] is over 40 µM. The same measure, in the same setting: next, `CNc1nc(-c2cccc3ccccc23)ccc1C#N`: over 40 µM.

`CNc1oc(-c2ccc(Cl)c(Cl)c2)nc1C#N`: the inhibition in assay [3] and in assay [4] was under 10% in each case.

Take `CNc1sc(-c2cccc3ccccc23)nc1C#N`: the inhibition in assay [3] and in assay [4] was under 10% each time. Moreover, the 50% inhibitory concentration (IC50) in assay [6] and in assay [7] was over 50 µM throughout. `N#Cc1nc(-c2cccc3ccccc23)oc1Nc1ccccc1`: the half-maximal inhibitory concentration (IC50) in assay [1] was over 30 µM. In addition, the Imax in assay [2] is under 50%. As for `CNc1nc(C#N)c(-c2cccc3ccccc23)o1`, the IC50 in assay [1] was over 40 µM. Further, the inhibition entry in assay [5] is “inactive”.

The values above are taken from ChEMBL document CHEMBL3259653, “Potent and selective inhibitors of human reticulocyte 12/15-lipoxygenase as anti-stroke therapies” (J Med Chem, 2014).
